Reference: ChEMBL document CHEMBL1140942, “Novel pyrrolidine ureas as C-C chemokine receptor 1 (CCR1) antagonists” (J Med Chem, 2009)
Activity calls are given as the source filed them. No cut-off for these calls is given here.

How the values were obtained:
[1] = target: T1, C-C chemokine receptor type 1 (Homo sapiens, UniProt P32246); experiment: Displacement of [125I]MIP-1-alpha from human recombinant CCR1 expressed in HEK293 cells; assay type: cell-based
T1 sequence (P32246 whole entry): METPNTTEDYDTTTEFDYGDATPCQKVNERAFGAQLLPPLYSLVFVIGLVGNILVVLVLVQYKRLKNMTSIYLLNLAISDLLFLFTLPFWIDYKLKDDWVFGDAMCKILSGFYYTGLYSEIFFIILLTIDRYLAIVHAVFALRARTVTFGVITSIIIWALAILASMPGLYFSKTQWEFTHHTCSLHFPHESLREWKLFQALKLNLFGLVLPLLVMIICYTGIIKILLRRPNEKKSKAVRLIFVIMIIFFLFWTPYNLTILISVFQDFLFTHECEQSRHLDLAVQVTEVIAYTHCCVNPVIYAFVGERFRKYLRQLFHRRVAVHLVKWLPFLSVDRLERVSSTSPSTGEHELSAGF
In short: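 Scintillation proximity binding in 384-well format. Membranes (50 µg/mL) were mixed with SPA beads (10 mg/mL) in buffer of 130 mM NaCl, 5 mM KCl, 1 mM MnCl₂, 50 mM Tris HCl pH 7.4 and 0.1% BSA. Varied compound concentrations added with [¹²⁵I]MIP-1α at 0.1 nM final. Plates spun, incubated 4 h, then counted.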

[2] = Metabolic stability in rat liver microsomes assessed as compound remaining at 1 uM after 30 mins by LC/MS; assay type: ADME, Microsome; conditions: read-out: Stability
In short: (§1)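 Compound at 1 µM incubated with rat or human liver microsomes (300 nM cytochrome P450) in phosphate buffer pH 7.4 with 1 mM NADPH for 30 min at 37 °C. Stopped with acetonitrile and centrifuged. Percent remaining at 30 min determined by LC/MS.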

[3] = test system: Rattus norvegicus; experiment: (§2) AUC(0 to infinity) in Sprague-Dawley rat at 5 mg/kg, po; assay type: ADME, organism-based, Plasma; set-up: time infinity, dose 5 mg/kg, route oral; conditions: in vivo
In short: (§3)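 Male Sprague-Dawley rats, three to four per compound, given 5 mg/kg by oral gavage in 0.5% methyl cellulose, either singly or in a cassette. Serial blood drawn from an indwelling arterial cannula up to 6 or 24 h. Plasma proteins precipitated, and parent compound quantified by LC/MS/MS.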

[4] = Cmax in Sprague-Dawley rat at 5 mg/kg, po; assay type: ADME, organism-based; set-up: dose 5 mg/kg, route oral; conditions: in vivo; in short: as §3
[5] = target: T2, C-X-C chemokine receptor type 1 (Homo sapiens) (UniProt P25024); experiment: Inhibition of CXCR1
T2 sequence (whole entry): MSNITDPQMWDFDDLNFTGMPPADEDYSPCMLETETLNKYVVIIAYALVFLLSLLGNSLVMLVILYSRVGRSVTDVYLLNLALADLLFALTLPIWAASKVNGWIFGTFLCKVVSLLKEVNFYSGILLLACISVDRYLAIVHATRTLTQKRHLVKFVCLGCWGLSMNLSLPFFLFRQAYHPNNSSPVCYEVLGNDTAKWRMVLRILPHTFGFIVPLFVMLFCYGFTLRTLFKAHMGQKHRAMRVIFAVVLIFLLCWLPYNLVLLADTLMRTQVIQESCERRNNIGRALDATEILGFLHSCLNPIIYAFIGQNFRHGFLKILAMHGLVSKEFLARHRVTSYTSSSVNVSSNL

[6] = target: C-C chemokine receptor type 2 (Homo sapiens) (UniProt P41597); experiment: Inhibition of CCR2b
[7] = Half life in Sprague-Dawley rat at 5 mg/kg, po; assay type: ADME, organism-based; set-up: dose 5 mg/kg, route oral; conditions: in vivo; in short: as §3
[8] = Oral bioavailability in Sprague-Dawley rat at 5 mg/kg; assay type: ADME, organism-based; conditions: in vivo
In short: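 Oral dosing was 5 mg/kg by gavage in 0.5% methyl cellulose to male Sprague-Dawley rats (three to four), with a 1 mg/kg intravenous dose via indwelling catheter for comparison. Serial arterial-cannula blood sampling. Parent compound in protein-precipitated plasma measured by LC/MS/MS.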

[9] = target: T3, CX3C chemokine receptor 1 (Homo sapiens) (UniProt P49238); experiment: Inhibition of CX3CR1
T3 sequence (whole entry): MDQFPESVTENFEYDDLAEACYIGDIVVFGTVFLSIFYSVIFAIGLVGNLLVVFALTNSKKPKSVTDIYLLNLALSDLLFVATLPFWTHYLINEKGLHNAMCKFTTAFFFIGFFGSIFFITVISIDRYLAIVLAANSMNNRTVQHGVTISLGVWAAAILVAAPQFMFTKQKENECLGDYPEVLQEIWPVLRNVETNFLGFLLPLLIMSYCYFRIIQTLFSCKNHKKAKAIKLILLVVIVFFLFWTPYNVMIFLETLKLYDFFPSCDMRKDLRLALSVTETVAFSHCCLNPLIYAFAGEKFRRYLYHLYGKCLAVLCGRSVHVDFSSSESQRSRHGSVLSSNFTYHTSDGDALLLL

[10] = target: C-C chemokine receptor type 5 (Homo sapiens) (UniProt P51681); experiment: Inhibition of CCR5
[11] = Metabolic stability in human liver microsomes assessed as compound remaining at 1 uM after 30 mins by LC/MS; assay type: ADME, Microsome; conditions: read-out: Stability; in short: as §1
[12] = target: T4, C-X-C chemokine receptor type 2 (Homo sapiens) (UniProt P25025); experiment: Inhibition of CXCR2
T4 sequence (whole entry): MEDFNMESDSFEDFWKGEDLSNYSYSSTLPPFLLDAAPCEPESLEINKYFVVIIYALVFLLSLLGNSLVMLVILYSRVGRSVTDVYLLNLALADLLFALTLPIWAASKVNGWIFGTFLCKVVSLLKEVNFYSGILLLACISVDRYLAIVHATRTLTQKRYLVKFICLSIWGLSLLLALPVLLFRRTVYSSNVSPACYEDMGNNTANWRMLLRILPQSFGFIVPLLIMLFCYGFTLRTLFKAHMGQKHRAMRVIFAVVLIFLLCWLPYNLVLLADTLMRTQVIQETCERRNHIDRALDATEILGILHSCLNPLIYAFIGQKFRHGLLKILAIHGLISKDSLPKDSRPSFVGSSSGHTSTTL

[13] = target: T5, C-C chemokine receptor type 4 (Homo sapiens) (UniProt P51679); experiment: Inhibition of CCR4
T5 sequence (whole entry): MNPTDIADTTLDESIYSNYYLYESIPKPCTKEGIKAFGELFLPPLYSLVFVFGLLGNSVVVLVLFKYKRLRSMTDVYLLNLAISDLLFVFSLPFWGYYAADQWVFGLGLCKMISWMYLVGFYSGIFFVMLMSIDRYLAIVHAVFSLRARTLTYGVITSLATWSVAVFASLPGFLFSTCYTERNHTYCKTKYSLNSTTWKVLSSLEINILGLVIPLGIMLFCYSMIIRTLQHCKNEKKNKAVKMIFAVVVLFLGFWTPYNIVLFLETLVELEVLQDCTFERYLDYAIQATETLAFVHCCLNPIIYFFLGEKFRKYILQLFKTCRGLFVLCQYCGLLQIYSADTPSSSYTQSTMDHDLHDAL

[14] = AUC(0 to 6 hrs) in Sprague-Dawley rat at 5 mg/kg, po; assay type: ADME, organism-based; set-up: time < 6 hr, dose 5 mg/kg, route oral; conditions: plasma; in short: as §3
[15] = as §2; assay type: ADME, organism-based, Plasma; set-up: time infinity, dose 5 mg/kg, route oral; conditions: Sprague-Dawley, plasma; in short: as §3

Chain of C-C chemokine receptor type 2 (Homo sapiens) (P41597 whole entry, looked up): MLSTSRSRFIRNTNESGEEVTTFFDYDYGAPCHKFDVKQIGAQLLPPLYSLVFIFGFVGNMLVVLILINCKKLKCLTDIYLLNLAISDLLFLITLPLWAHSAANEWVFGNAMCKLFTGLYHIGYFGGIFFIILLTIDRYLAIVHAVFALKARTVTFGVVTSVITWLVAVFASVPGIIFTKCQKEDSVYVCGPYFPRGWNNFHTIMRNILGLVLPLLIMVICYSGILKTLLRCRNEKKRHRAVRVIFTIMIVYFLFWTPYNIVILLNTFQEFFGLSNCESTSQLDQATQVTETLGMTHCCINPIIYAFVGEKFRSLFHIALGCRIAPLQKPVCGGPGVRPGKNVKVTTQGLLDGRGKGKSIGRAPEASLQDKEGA
Chain of C-C chemokine receptor type 5 (Homo sapiens) (P51681 whole entry, looked up): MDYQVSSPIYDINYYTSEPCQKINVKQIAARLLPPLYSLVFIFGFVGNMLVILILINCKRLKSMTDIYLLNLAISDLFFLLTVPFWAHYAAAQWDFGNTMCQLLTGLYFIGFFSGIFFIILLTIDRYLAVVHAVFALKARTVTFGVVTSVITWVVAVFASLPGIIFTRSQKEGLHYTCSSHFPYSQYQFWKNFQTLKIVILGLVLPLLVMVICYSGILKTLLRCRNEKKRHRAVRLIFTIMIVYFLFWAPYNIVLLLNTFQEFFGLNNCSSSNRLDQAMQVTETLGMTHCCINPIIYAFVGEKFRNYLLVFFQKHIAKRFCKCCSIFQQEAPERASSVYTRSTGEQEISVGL

SMILES	IC50 [1] [nM]	also measured
CN(Cc1ccc(Cl)cc1)C(=O)[C@H]1CCCN1C(=O)Nc1cccc(C(F)(F)F)c1	2950	
O=C([C@H]1CCCN1C(=O)Nc1ccc(Cl)cc1)N(CCO)Cc1ccccc1Cl	43000	
O=C([C@H]1CCCN1C(=O)Nc1ccc(Cl)cc1)N(CCO)Cc1ccc(Cl)cc1	540	
O=C(NCc1ccc(Cl)cc1)[C@H]1CCCN1C(=O)Nc1ccc(Cl)cc1	> 75000	
CC(c1ccc(Cl)cc1)N(C)C(=O)[C@H]1CCCN1C(=O)Nc1ccc(Cl)cc1 (stereo partly specified)	4700	
Cc1cc(CN(C)C(=O)[C@H]2CCCN2C(=O)Nc2ccc(Cl)cc2)ccc1Cl	4000	
Cc1cc(C(F)(F)F)ccc1NC(=O)N1CCC[C@@H]1C(=O)N(C)Cc1ccc(Cl)cc1	50	remaining at 0.5 h, 1 µM [2]: 81%; Cmax [4]: 699 ng/mL; AUC(0-t) at 6 h [14]: 2590 ng·h/mL; remaining at 0.5 h, 1 µM [11]: 58%
CCN(Cc1ccc(Cl)cc1)C(=O)[C@H]1CCCN1C(=O)Nc1ccc(Cl)cc1	270	
CN(Cc1ccc(Cl)cc1)C(=O)[C@H]1CCCN1C(=O)Nc1ccc(C(F)(F)F)cc1Cl	120	remaining at 0.5 h, 1 µM [2]: 68%; Cmax [4]: 437 ng/mL; AUC(0-t) at 6 h [14]: 2060 ng·h/mL; remaining at 0.5 h, 1 µM [11]: 73%
CN(Cc1ccc(Cl)cc1)C(=O)[C@H]1CCCN1C(=O)Nc1ccc(C(F)(F)F)cc1F	23	remaining at 0.5 h, 1 µM [2]: 76%; Cmax [4]: 291 ng/mL; AUC(0-t) at 6 h [14]: 1240 ng·h/mL; remaining at 0.5 h, 1 µM [11]: 93%
Cc1cc(Cl)ccc1CN(C)C(=O)[C@H]1CCCN1C(=O)Nc1ccc(Cl)cc1	> 100000	
O=C([C@H]1CCCN1C(=O)Nc1ccc(Cl)cc1)N(CCO)Cc1cccc(Cl)c1	> 100000	
Cc1cc(C(F)(F)F)cc(C)c1NC(=O)N1CCC[C@@H]1C(=O)N(C)Cc1ccc(Cl)cc1	11	remaining at 0.5 h, 1 µM [2]: 84%; AUC(0-inf) [15]: 611 ng·h/mL; Cmax [4]: 195 ng/mL; remaining at 0.5 h, 1 µM [11]: 74%
CCCN(Cc1ccc(Cl)cc1)C(=O)[C@H]1CCCN1C(=O)Nc1ccc(Cl)cc1	3600	

Now from value to compound, other results behind:

IC50 [1] [nM]	SMILES	also measured
5700	Cc1ccc(CN(C)C(=O)[C@H]2CCCN2C(=O)Nc2ccc(Cl)cc2)cc1	
1300	CN(Cc1ccc(F)cc1)C(=O)[C@H]1CCCN1C(=O)Nc1ccc(Cl)cc1	
140	CN(Cc1ccc(Cl)cc1)C(=O)[C@H]1CCCN1C(=O)Nc1ccc(C(F)(F)F)cc1	remaining at 0.5 h, 1 µM [2]: 74%; AUC [3]: 9390 ng·h/mL; Cmax [4]: 834 ng/mL; Activity [5]: inactive; Activity [6]: inactive; half-life [7]: 264 min; bioavailability [8]: 45%; Activity [9]: inactive; Activity [10]: inactive; remaining at 0.5 h, 1 µM [11]: 78%; Activity [12]: inactive; Activity [13]: inactive
> 100000	CN(Cc1ccc(C(F)(F)F)cc1)C(=O)[C@H]1CCCN1C(=O)Nc1ccc(Cl)cc1	
680	Cc1ccc(NC(=O)N2CCC[C@@H]2C(=O)N(C)Cc2ccc(Cl)cc2)cc1	
700	CN(Cc1ccc(Cl)cc1)C(=O)[C@H]1CCCN1C(=O)Nc1ccc(F)cc1	
> 28000	CN(Cc1ccc(Cl)cc1)C(=O)[C@@H]1CCCN1C(=O)Nc1ccc(C(F)(F)F)cc1	
> 100000	CN(Cc1ccc(Cl)cc1)C(=O)[C@H]1CCN1C(=O)Nc1ccc(C(F)(F)F)cc1	
290	COc1ccc(NC(=O)N2CCC[C@@H]2C(=O)N(C)Cc2ccc(Cl)cc2)cc1	
720	CN(Cc1ccc(Cl)cc1)C(=O)[C@H]1CCCN1C(=O)Nc1ccc(C#N)cc1	
> 13000	CN(Cc1ccc(C#N)cc1)C(=O)[C@H]1CCCN1C(=O)Nc1ccc(Cl)cc1	
> 77000	COc1ccc(CN(C)C(=O)[C@H]2CCCN2C(=O)Nc2ccc(Cl)cc2)cc1	
> 28000	CN(Cc1ccc(Cl)cc1)C(=O)C1CCCCN1C(=O)Nc1ccc(C(F)(F)F)cc1 (stereo unspecified)	
270	CN(Cc1ccc(Cl)cc1)C(=O)[C@H]1CCCN1C(=O)Nc1ccc(Cl)cc1	
